Results: ChEMBL document CHEMBL2177064, “Discovery and optimization of a novel spiropyrrolidine inhibitor of β-secretase (BACE1) through fragment-based drug design” (J Med Chem, 2012)

Experiments:
[1] = Permeability from basal to apical side of RRCK cells at 2 uM; type: ADME, cell-based, Canis lupus familiaris, MDCKII-LE; conditions: dog, MDCK; read-out: permeability
In short: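 Basal→apical transfer rate of test compound at 2 μM across contiguous RRCK cell monolayers, quantified by MS.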

[2] = Intrinsic clearance in human liver microsomes assessed per mg of protein; type: ADME, Microsome; conditions: read-out: CLH
[3] = Permeability from apical to basal side of MDCK cells; type: ADME, cell-based, Canis lupus familiaris; conditions: dog, read-out: permeability
In short: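 Test compound applied at 2 μM to contiguous cell monolayers. Apical-to-basal transfer rate quantified by mass spectrometry.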

| Papp B→A at 2 µM [1] | microsomal CLint [2] | SMILES | Papp A→B [3] |
| --- | --- | --- | --- |
| 20.9 ×10⁻⁶ cm/s | – | COC(=O)N1CCC(OC(=O)[C@H]2C[C@]3(CN2)C(=O)Nc2ccccc23)CC1 | – |
| 30.4 ×10⁻⁶ cm/s | – | O=C(OCc1ccccc1)[C@H]1C[C@]2(CN1)C(=O)Nc1ccccc12 | – |
| 18.4 ×10⁻⁶ cm/s | – | N#Cc1ccc(COC(=O)[C@H]2C[C@]3(CN2)C(=O)Nc2ccccc23)cc1 | – |
| 7.11 ×10⁻⁶ cm/s | – | O=C(OCc1ccc(Br)cc1)[C@H]1C[C@]2(CN1)C(=O)Nc1ccccc12 | – |
| 10.2 ×10⁻⁶ cm/s | – | N#Cc1ccc(COC(=O)[C@H]2C[C@]3(CN2)C(=O)Nc2ccccc23)cc1Br | – |
| 22.7 ×10⁻⁶ cm/s | – | N#CC1(OC(=O)[C@H]2C[C@]3(CN2)C(=O)Nc2ccccc23)CCCCC1 | – |
| 23.9 ×10⁻⁶ cm/s | 24.7 µL/min/mg | O=C1Nc2ccccc2[C@@]12CN[C@@H](COCc1ccccc1)C2 | – |
| 11.4 ×10⁻⁶ cm/s | 91.3 µL/min/mg | O=C1Nc2ccccc2[C@@]12CN[C@@H](CCCc1ccccc1)C2 | – |
| – | – | O=C1Nc2ccccc2[C@]12CCNC2 | 12.2 ×10⁻⁶ cm/s |
| 13.5 ×10⁻⁶ cm/s | 76.7 µL/min/mg | O=C1Nc2ccccc2[C@@]12CN[C@@H](CNCc1ccccc1)C2 | – |
| – | 94.8 µL/min/mg | O=C1Nc2ccccc2[C@@]12CN[C@@H](CNCc1cccc(C(F)(F)F)c1)C2 | – |
| – | < 8 µL/min/mg | CN(C)C(=O)[C@H]1C[C@]2(CN1)C(=O)Nc1ccccc12 | – |
| 2.92 ×10⁻⁶ cm/s | < 8 µL/min/mg | CN(C(=O)[C@H]1C[C@]2(CN1)C(=O)Nc1ccccc12)C1CCOCC1 | – |
| – | 15 µL/min/mg | O=C(NCc1ccccc1)[C@H]1C[C@]2(CN1)C(=O)Nc1ccccc12 | – |
| 25 ×10⁻⁶ cm/s | – | O=C(OC1CCOCC1)[C@H]1C[C@]2(CN1)C(=O)Nc1ccccc12 | – |
| 49.1 ×10⁻⁶ cm/s | – | O=C(OC1CCS(=O)(=O)c2ccc(Br)cc21)[C@H]1C[C@]2(CN1)C(=O)Nc1ccccc12 (mixture of isomers) | – |
| 29.6 ×10⁻⁶ cm/s | 16.6 µL/min/mg | O=C1Nc2ccccc2[C@@]12CN[C@@H](c1ccccc1)C2 (racemic) | – |

| SMILES | Papp B→A at 2 µM [1] | microsomal CLint [2] | Papp A→B [3] |
| --- | --- | --- | --- |
| CNC(=O)[C@H]1C[C@]2(CN1)C(=O)Nc1ccccc12 | 4.86 ×10⁻⁶ cm/s | 14.3 µL/min/mg | – |
| COC(=O)[C@H]1C[C@]2(CN1)C(=O)Nc1ccccc12 | 29.5 ×10⁻⁶ cm/s | – | – |
